Data from the RNAGym collection of RNA variant scans (doi:10.1126/science.aae0568).
This sample holds only a part of the variants without activity.

B1: tRNA (parent)
chain: GUUCCGUUGGCGUAAUGGUAACGCGUCUCCCUCCUAAGGAGAAGACUGCGGGUUCGAGUCCCGUACGGAACG

Variants of: B1
Assay: yeast fitness relative to wild type (ratio to wild type); higher = fitter; tRNA-Arg(CCU), competitive growth, 37 C, YPD
Method in brief: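 A pool of Saccharomyces cerevisiae strains, each with a tRNA-Arg(CCU) gene variant at the native genomic locus, was competed in YPD at 37°C for 24 hours across six parallel replicates. The variants had been chemically synthesised at a 3% per-site mutation rate over 69 sites, and gene amplicons before and after competition were read by 100-nucleotide paired-end sequencing. Darwinian fitness relative to wild type rested on changes in genotype frequencies. Genotypes required ≥ 100 starting reads, and estimates < 0.5 were set to 0.5.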

Row | Variant | yeast fitness
1 | C33U C61U | 0.734
2 | C33U A42U G68A A70G | 0.534
3 | C34G G38C A69U | 0.5
4 | C34A G51C | ≤ 0.5
5 | C34G A45U G68C | 0.578
6 | C34G C62A | 0.64
7 | C34G C62U | 0.639
8 | C34G A37C G58C | ≤ 0.5
9 | C34A G44C A57U C62U | ≤ 0.5
10 | C34G C55G U59C C60U G67U | 0.555
11 | C34G G39U U47G | ≤ 0.5
12 | C33U C49U A69U | 0.564
13 | C34G C60U | 0.536
14 | C33U G51A A57U | ≤ 0.5
15 | C34A A37U G52A | ≤ 0.5
16 | C34G G50C C55G C60A | 0.715
17 | C33U G38A C46U U64C | 0.536
18 | C34A A42U G68C | ≤ 0.5
19 | C33U G50A | 0.626
20 | C33U G41A | 0.721
21 | C33U G41C | 0.708
22 | C34G C55A | ≤ 0.5
23 | C33U A40C A45C U59G C60U | ≤ 0.5
24 | C33U C34G C66U | 0.542

Row | Variant | yeast fitness
25 | C34G A36G C60G | 0.642
26 | C33U A57C | ≤ 0.5
27 | C33U A57U | 0.546
28 | C33U G44A A65G | 0.606
29 | C34G G52A A69C | 0.645
30 | C34A C49U | 0.826
31 | C33U A43G U47C | 0.563
32 | C34A C49G G50A U64A | 0.551
33 | C34A A37G A57U | 0.616
34 | C34A A42C C60G | ≤ 0.5
35 | C33U A45C A57U U59C | ≤ 0.5
36 | C33U G38A G41U C46U | ≤ 0.5
37 | C34G A42G C66U | 1.03
38 | C34A A36C | 0.511
39 | C34A A36G | 0.741
40 | C34A A36U | 0.518
41 | C34A | 0.71
42 | C34G | 0.65
43 | C33U A65G | 0.665
44 | C34G C61A | 0.613
45 | C34G A45C A57C | 0.514
46 | C34G A37C C60A | ≤ 0.5
47 | C34A C49A G63U G67A | ≤ 0.5
48 | C34A A42U A43C | 0.629

Row | Variant | yeast fitness
49 | C34A A37U | 0.741
50 | C34A A43U | 0.729
51 | C34A A43C | 0.645
52 | C33U C46G C49U | 0.632
53 | C34G A45G C60U A69U | ≤ 0.5
54 | C34G G48A A70U | 0.584
55 | C34G C49G A65G | ≤ 0.5
56 | C34A A37U A69C | ≤ 0.5
57 | C33U G63C | 0.545
58 | C33U G63A | 0.614
59 | C34G G58C A65U | ≤ 0.5
60 | C34A A42U A69U | ≤ 0.5
61 | C34A G51A G67A | ≤ 0.5
62 | C34G C49G | 0.657
63 | C34G G52C C60G | ≤ 0.5
64 | C34G U35G A40U A42G C61G | ≤ 0.5
65 | C33U G39C A57U | 0.643
66 | C34A A70U | 0.924
67 | C34G A43C G50C | ≤ 0.5
68 | C34A G68A | 0.647
69 | C34G U47C | 0.599
70 | C34G U47C C49U | 0.638
71 | C33U A42G U59G | 0.504
72 | C33U A42G U59A | ≤ 0.5

Row | Variant | yeast fitness
73 | C33U C49G A65C | 0.504
74 | C34A G44A A57U | ≤ 0.5
75 | C33G U47G A57G A69U | 0.509
76 | C34G A40G U53A G68C | ≤ 0.5
77 | C33U A43G U53C | ≤ 0.5
78 | C33U U59A A70G | ≤ 0.5
79 | C34A U59C | 0.728
80 | C34G U35G G39A | 0.593
81 | C34G A45C G51A A65U | 0.617
82 | C34G C46A C62U A69C | ≤ 0.5
83 | C33U G39A A69C | ≤ 0.5
84 | C34G A42C C55A C60U | ≤ 0.5
85 | C34A A40G U47A C66G A69C A70C | 0.693
86 | C34A A36U G52A C60A | ≤ 0.5
87 | C34A A37G C61A | ≤ 0.5
88 | C33U A45C C49U | 0.652
89 | C33U A43G A70U | 0.637
90 | C34A A42G C46U | ≤ 0.5
91 | C33U G39A A57G | ≤ 0.5
92 | C34A A45C G68A | 0.614
93 | C34G C61U C66U | 0.538
94 | C33U C60U | 0.629
95 | C33U C60G | 0.607
96 | C34A C60G | 0.664

Row | Variant | yeast fitness
97 | C34A G41A C46A | ≤ 0.5
98 | C34A G41A | 0.782
99 | C34A A37U G63C | ≤ 0.5
100 | C33U U47C G48A G58A | 0.506
101 | C34G G38C U47C C62G A69C | ≤ 0.5
102 | C34G C49A G50A | ≤ 0.5
103 | C34G A37G A65G | 0.966
104 | C34G A37C G63A | ≤ 0.5
105 | C33U G51C | ≤ 0.5
106 | C34G G68A | 0.586
107 | C34G G68C | 0.603
108 | C33U C34U G50A | 0.608
109 | C33U C49A G68C | ≤ 0.5
110 | C33U A36U G51C A69U | 0.551
111 | C33U U59A | 0.67
112 | C34A C66A | 0.509
113 | C33U C49A G58C A69U | 0.52
114 | C33U A65C C66U | 0.59
115 | C33U C34A A36G A42U C49U | 0.571
116 | C33U G56A | 0.682
117 | C33U A70G | 0.6
118 | C34A U47C A70G | 0.612
119 | C33U U53A G58C | ≤ 0.5
120 | C33U C49U G51C C55U | ≤ 0.5

Row | Variant | yeast fitness
121 | C33G U47G C66U | 0.56
122 | C34G G41C C60A | 0.607
123 | C34G G51C U53C | 0.616
124 | C34G C55A G68A | ≤ 0.5
125 | C33U G56U A65G | ≤ 0.5
126 | C33U A42C C55G G68C | ≤ 0.5
127 | C33U A40C | 0.777
128 | C33U A40U | 0.616
129 | C34G A42G G48C | 0.531
130 | C34G A57G A65G C66U | 0.58
131 | C34G A70G | 0.586
132 | C34G A70U | 0.597
133 | C34G A70C | 0.585
134 | C34A C61G | ≤ 0.5
135 | C34G A65U | 0.581
136 | C34G A65G | 0.765
137 | C34G A65C | 0.65
138 | C34A U53A G67A | ≤ 0.5
139 | C34G G44C G58C G68U | ≤ 0.5
140 | C33U G58U C61A | ≤ 0.5
141 | C34G A42G | 0.716
142 | C34G A43U C49A A69U | 0.584
143 | C33U A37C | 0.556
144 | C33U A37U | 0.55

Row | Variant | yeast fitness
145 | C33U A36C A70G | ≤ 0.5
146 | C34G G50C G56C | ≤ 0.5
147 | C34G A36G | 0.644
148 | C34G A36C | ≤ 0.5
149 | C34A C46G C60A | ≤ 0.5
150 | C34G U53C | 0.578
151 | C33U A40C A45C | 0.561
152 | C33U U35C C61U | 0.555
153 | C34G A42G G44C C66A | ≤ 0.5
154 | C34A G38C A43U | 0.588
155 | C33U G48A U64G | 0.618
156 | C34G C46A | 0.615
157 | C34G C46U | 0.616
158 | C34A A40G C66U | ≤ 0.5
159 | C34A A45U | 0.698
160 | C33U A40C A45C C60G A65C | ≤ 0.5
161 | C34G U35A G63C | ≤ 0.5
162 | C34A G63A | 0.621
163 | C34G G38A A57G | 0.539
164 | C34A C49A C60G A65C | ≤ 0.5
165 | C34A C49U G50C G58A | 0.869
166 | C33U G44A | 0.652
167 | C33U U64G A70C | 0.555
